Screens deposited in PubChem BioAssay by Broad Institute.
miR-122 sensor – miR-122 Renilla sensor signal increase in Huh7, primary screen, miR-122 inhibitor project, cell-based, single point, plate reader | Huh7 miR-122 Renilla luciferase sensor, 48 h; neutral wells = 0, positive control = 100 | activation (reporter increase), % at 12.5 µM | hit rate 0.3% among 340,000;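 active = mean replicate activation score at least 90 and every replicate individually at or above 90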;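 note: higher luciferase means less miR-122 activity so hits act as miR-122 inhibitors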
Cneo AK release – Cryptococcus neoformans cell lysis inducers, primary screen, AK release luminescence, single concentration; C. neoformans lysis, adenylate kinase release luminescence, 4 h; normalised: neutral wells 0, clomiphene wells 100; lysis activity, % at 15 µM; hit rate 0.2% among 360,000; AID 651654, 2012;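 active = mean lysis activity across replicates of at least 80%, whatever share of replicates individually reach that level; inactive = mean lysis activity below 80%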
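Material – Cryptococcus neoformans yeast cells · Quantity – 5 × 10^6 yeast cells/mL · Buffer or medium – YPD medium · Compound – single dose · Timing – 4 h static compound exposure, 37 °C, read 1 h post-reagent · Signal – adenylate kinase release luminescence · Read-out basis – lysis from increased AK signal · Benchmarks – Clomiphene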
CAL PDZ FP-1 – untagged CAL PDZ binding inhibitors, primary screen, biochemical, fluorescence polarization, HTS; Golgi-associated PDZ and coiled-coil motif-containing protein (Homo sapiens), Q9HD26; purified CAL PDZ, TMR-peptide fluorescence polarization, 1 h; inhibition, % at 24.9 µM; hit rate 0.92% among 300,000;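 active = mean inhibition of at least 30% with at least half of replicates also reaching 30%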
PglD DTNB – C. jejuni PglD acetyltransferase inhibitors, primary screen, biochemical, DTNB colorimetric, single point; UDP-N-acetylbacillosamine N-acetyltransferase PglD (Campylobacter jejuni); inhibition, % at 12.5 µM; hit rate 0.098% among 360,000; purified PglD enzyme, DTNB colorimetric CoA detection; AID 602405, 2012; in the data active = inhibition above about 16%, passing the limit was not always enough
CAL PDZ FP-2 – CAL PDZ peptide-binding inhibitors, primary screen, biochemical, fluorescence polarization, Cer-tagged CAL PDZ, HTS; Golgi-associated PDZ and coiled-coil motif-containing protein (Homo sapiens), Q9HD26; purified CAL PDZ, TMR-peptide fluorescence polarization, 1 h; inhibition, % at 20 µM; hit rate 0.02% among 330,000; AID 504414, 2011;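 active = highest replicate inhibition of at least 40%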
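material = purified tagged CAL PDZ domain construct (CerCALP) | compound dosing = 20 µM, one dose | times = 1 h at RT | measured by = fluorescence polarization from S- and P-plane intensities, G-factor corrected | read-out = inhibition from polarization loss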
A number is an active result; - = inactive; . = no result given; + = active, no number; [ ] = another dose, or the depositor's remark. A selection: hits, their analogues and other compounds. The true share with any hit is near 1.1%.

SMILES	miR-122 sensor	Cneo AK release	CAL PDZ FP-1	PglD DTNB	CAL PDZ FP-2
C[C@H]1CN([C@@H](C)CO)C(=O)c2cc(Br)cnc2O[C@@H]1CN(C)Cc1ccccn1	-	107	.	-	.
C/C(=N\NS(C)(=O)=O)c1ccccc1	-	-	94	-	-
O=c1cc2oc3cc(O)c(O)cc3c(-c3ccccc3O)c-2cc1O	.	.	-	.	47
O=C(NCC[C@@H]1CC[C@@H](NC(=O)C2CC2)[C@H](CO)O1)Nc1ccc(Cl)cc1	.	-	.	-	.
O=C(CSc1nnc2ccc(-c3ccc(F)cc3)nn12)N1CCOCC1	-	-	-	-	-
Cc1ccc(S(=O)(=O)N[C@@H]2C=C[C@H](CC(=O)N3CCC(Cc4ccccc4)CC3)O[C@@H]2CO)cc1	-	-	.	-	.
O=C(N/N=C1/CC2C=CCC12)c1cccs1 (stereo unspecified)	-	-	42	-	-
COc1ccc(S(=O)(=O)N(C)C[C@H]2Oc3cc(C#CC4CC4)ccc3S(=O)(=O)N([C@H](C)CO)C[C@H]2C)cc1	135[16.7 µM]	-	.	-	.
CO[C@H]1CN(C)C(=O)c2cc(NC(C)=O)ccc2OC[C@H](C)N(Cc2cccc(F)c2)C[C@@H]1C	.	86.8	.	-	.
CCCNC(=O)C[C@@H]1CC[C@H]2[C@@H](COC[C@H](O)CN2C(=O)Nc2ccc3c(c2)OCO3)O1	-	-	.	-	.
CC(C)CNC(=S)NNC(=O)CC(C)O (stereo unspecified)	.	.	77	.	-
Cc1csc(-c2cnn(-c3ccccc3)c2NC(=O)c2cccc(C(F)(F)F)c2)n1	-	-	-	-	-
CC(C)CNC(=S)NC1CCCC1	-	-	139.5	-	.
C[C@@H]1CCCCO[C@@H](CN(C)Cc2ccc(C(F)(F)F)cc2)[C@@H](C)CN([C@H](C)CO)C(=O)c2cc(NS(=O)(=O)c3cn(C)cn3)ccc2O1	-	-	.	-	.
C[C@H]1CCCCO[C@H](CN(C)Cc2ccc(Cl)c(Cl)c2)[C@@H](C)CN([C@@H](C)CO)C(=O)c2cc(NC(=O)Nc3cccc4ccccc34)ccc2O1	-	-	.	-	.
COc1ccc(OC)c(-c2c3cc(O)c(=O)cc-3oc3cc(O)c(O)cc23)c1	.	.	57	.	87
C[C@@H]1CN([C@@H](C)CO)C(=O)c2cccc(NC(=O)Nc3ccccc3)c2O[C@H]1CN(C)Cc1ccc(C(F)(F)F)cc1	115[16.7 µM]	-	.	-	.
COc1ccc(CNC(=O)C(=O)NCC2OCCN2S(=O)(=O)c2ccc(C)cc2)cc1 (stereo unspecified)	-	-	-	-	-
CO[C@H]1CN(C)C(=O)c2cc(NS(=O)(=O)CC(F)(F)F)ccc2OC[C@@H](C)N(Cc2cccnc2)C[C@@H]1C	.	88.2	.	-	.
Cn1c(=O)c([N+](=O)[O-])c(NCC2CCCO2)c2ccccc21 (stereo unspecified)	.	.	73	.	-
CC(=O)Nc1nnc(S(N)(=O)=O)s1	-	-	-	-	-
COc1ccccc1N1CCN(C2CCCN(C(=O)c3cc(C(C)C)on3)C2)CC1 (stereo unspecified)	-	-	.	-	.
COCC(=O)NC[C@@H]1N[C@@H](CO)[C@H]1c1ccc(C2=CCCC2)cc1	-	93	.	-	.
Brc1ccc(-c2noc(C3CCCCC3)n2)cc1	.	.	107	.	-
CCCCNCc1cc(OC)c(OCC(N)=O)cc1Br	-	-	-	-	-
SMILES	miR-122 sensor	Cneo AK release	CAL PDZ FP-1	PglD DTNB	CAL PDZ FP-2
COc1cc(OC)cc(C(=O)Nc2ccc(S(=O)(=O)Nc3ccccn3)cc2)c1	-	-	32.8	-	-
Cc1ccc(S(=O)(=O)N[C@@H]2CC[C@H](CCn3cc(C4CCCC4)nn3)O[C@H]2CO)cc1	-	-	.	-	.
CN1CCN(C(=O)C[C@@H]2C[C@@H]3c4cc(NC(=O)NC5CCCCC5)ccc4O[C@@H]3[C@H](CO)O2)CC1	-	-	.	-	.
CCOCC(=O)NC1CCc2cc(OC(=O)COCC)c(OC)c(OC)c2-c2ccc(SC)c(=O)cc21 (stereo unspecified)	-	.	34	.	-
O=C(Cn1cc([N+](=O)[O-])cn1)NCc1ccccc1	-	-	43	-	-
COc1ccccc1/C=N/NC(=O)c1ccc2c(c1)OCO2	-	-	70	-	.
CCCCOC(=O)c1ccc(NC(=O)/C=C/c2cccs2)cc1	-	-	.	-	-
CNC(=O)C[C@@H]1CC[C@@H]2[C@H](COC[C@@H](O)CN2C(=O)Nc2ccc3c(c2)OCO3)O1	-	113	.	-	.
O=C(NC1CCCC1)[C@H]1[C@H](CO)[C@H]2Cn3c(ccc(-c4ccc(F)cc4)c3=O)[C@@H]1N2Cc1cocn1	-	-	.	-	.
CCCNC(=O)CCc1c(C)nc2nc(-c3cc(OC)cc(OC)c3)nn2c1C	-	-	46	-	-
O=C(NCC[C@@H]1CC[C@H](NC(=O)C2CCOCC2)[C@H](CO)O1)c1cc(Cl)cc(Cl)c1	.	-	.	-	.
CCOC(=O)c1c[nH]c2c(Cl)ccc(Cl)c2c1=O	-	-	.	-	-
O=C(NC(=S)Nn1cnnc1)c1ccccc1	-	-	-	-	-
C[C@@H]1CN([C@H](C)CO)C(=O)Cc2cc(NC(=O)Nc3ccc(C(F)(F)F)cc3)ccc2O[C@@H]1CN(C)C(=O)Nc1cccc2ccccc12	112.2[16.7 µM]	-	.	-	.
O=C(Nc1ccc(S(=O)(=O)NCc2ccco2)cc1)c1cccc(F)c1	.	-	-	-	-
CC(C)(C)OC(=O)n1cc(C(=O)c2ccccc2O)cn1	-	-	70	-	-
COC(=O)c1cc(-c2ccccc2)sc1NC(=O)CN1C(=O)c2ccccc2C1=O	-	-	123	-	-
COCC(=O)Nc1ccc2c(c1)C(=O)N(C)C[C@@H](OC)[C@H](C)CN(Cc1ccccc1)[C@@H](C)CO2	-	112.0	.	-	.
CO[C@@H]1CN(C)C(=O)c2ccc(NS(C)(=O)=O)cc2OC[C@@H](C)N(C(=O)C2CCCCC2)C[C@H]1C	.	-	.	-	.
Cc1n[nH]c(C)c1CCN(C)Cc1cn(C)nc1-c1ccc2c(c1)OCCO2	-	-	101.8	-	-
CC1CCN(S(=O)(=O)N2CCC(C(=O)NCCc3ccccc3)CC2)CC1	143	-	-	-	-
